Assay results pooled from the literature.
Each line is one published result; the experiments were not run side by side.
Target: Proto-oncogene tyrosine-protein kinase Src (SRC, Homo sapiens, UniProt P12931)

C#Cc1n[nH]c2c(-c3cn(C(C)c4ccccn4)c(=O)[nH]c3=O)cc(F)cc12 (stereo not drawn)  inhibition (enzyme activity, inhibitor; 1 µM): 9.4%
C[C@H](C(=O)N[C@H]1COc2ccccc2[C@@H]1S(C)(=O)=O)c1ccc(F)cc1  inhibition (enzyme activity, inhibitor; 10 µM): -5%
O=C1c2c(O)cc(O)cc2OC(c2ccc(O)c(O)c2)C1O (stereo not drawn)  inhibition (enzyme activity, inhibitor; 80 µM): 53%
Nc1ncc(-c2nc(N3CCOCC3)nc(N3CCOCC3)n2)c(C(F)F)n1  remaining binding (binding, competition with immobilised ligand; 10 µM): 57%
COc1ncccc1-c1cnn2ccc(N3CCN(C(=O)OC(C)C)CC3)nc12  remaining binding (binding, competition with immobilised ligand; 1 µM): 100%
c1ccc(C(NCCNC(c2ccccc2)c2ccccc2)c2ccccc2)cc1  inhibition (enzyme activity, inhibitor; 10 µM): -24%
Cn1cncc1[C@](O)(COc1ccc(C#N)cc1-c1ccc(OC(F)(F)F)cc1)c1ccc(C#N)cc1  remaining binding (cell-free assay, competition with immobilised ligand; 1 µM): 81%
O=c1[nH]c2ccccc2n1C1CCN(Cc2ccc(-c3[nH]c4cc5ncnc5cc4nc3-c3ccccc3)cc2)CC1  remaining signal (cell-free assay; 0.5 µM): 103%
Cn1cc(-c2cc(F)cc(N3CCn4c(cc5c4CCCC5)C3=O)c2CO)cc(Nc2ccc(N3CCN(C4COC4)CC3)cn2)c1=O  inhibition (enzyme activity, inhibitor; 0.1 µM): 13%
Cc1nn(C)cc1-c1nc2c(N3CCN(Cc4ccc(Cl)cc4)CC3)c(Cl)cnc2[nH]1  remaining binding (binding, competition with immobilised ligand; 1 µM): 100%
Cn1cc(-c2cccc(N3CCc4c(sc5c4CC(C)(C)C5)C3=O)c2CO)cc(Nc2ccncn2)c1=O  inhibition (enzyme activity, inhibitor; 1 µM): 39%
CC(C)(C)c1cc(C=C(C#N)C#N)cc(Br)c1O  remaining activity (enzyme activity, inhibitor; 0.5 µM): 87.4%
